Reference: ChEMBL document CHEMBL4316599, “Synthesis, in vitro and in vivo biological evaluation of substituted 3-(5-imidazo[2,1-b]thiazolylmethylene)-2-indolinones as new potent anticancer agents” (Eur J Med Chem, 2019)

Key:
[1] = Cytotoxicity against human COLON cells after 48 hrs by SRB assay; assay type: functional; settings: for CC50: read-out: LC50 (the source's name)
Outline: (§1)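 NCI-60 screen: single-dose pass at 10^-5 M, then a five-concentration assay from 10^-9 to 10^-4 M (highest 100 μM). Exposure was 48 h under standard NCI protocols. GI50, TGI and LC50 were derived per cell line and averaged by subpanel. Repeated tests are the mean of two experiments.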

Melanoma cell line = experiment: Cytotoxicity against human melanoma cells after 48 hrs by SRB assay; assay type: functional; settings: for CC50: read-out: LC50 (the source's name); outline: as §1
Renal cancer cell line = experiment: Cytotoxicity against human renal cancer cells after 48 hrs by SRB assay; assay type: functional; outline: as §1
Ovarian carcinoma cell = experiment: Cytotoxicity against human ovarian cancer cells after 48 hrs by SRB assay; assay type: functional; outline: as §1
NSCLC = experiment: Cytotoxicity against human NSCLC cells after 48 hrs by SRB assay; assay type: functional; outline: as §1
CNS carcinoma cell = experiment: Cytotoxicity against human CNS cancer cells after 48 hrs by SRB assay; assay type: functional; settings: for CC50: read-out: LC50 (the source's name); outline: as §1
Leukemia cell = experiment: Cytotoxicity against human leukemia cells after 48 hrs by SRB assay; assay type: functional; outline: as §1
Breast carcinoma cell = experiment: Cytotoxicity against human breast cancer cells after 48 hrs by SRB assay; assay type: functional; outline: as §1
Prostatic carcinoma cell = experiment: Cytotoxicity against human prostate cancer cells after 48 hrs by SRB assay; assay type: functional; outline: as §1
Tubulin (Bos taurus) [2] = target: T1, Tubulin (Bos taurus) (UniProt Q6B856+Q862L2+Q862F3); experiment: Inhibition of [3H]colchicine binding to bovine brain tubulin at 5 uM after 20 mins relative to control
Outline: (§2)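 Reaction mixtures held 1 μM tubulin, 5 μM [³H]colchicine and test compound at 5 or 50 μM. Read-out was percent inhibition of colchicine binding.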

Tubulin (Bos taurus) [3] = target: T1, Tubulin (Bos taurus); experiment: Inhibition of [3H]colchicine binding to bovine brain tubulin at 50 uM after 20 mins relative to control; outline: as §2
K562 [4] = experiment: Cell cycle arrest in human K562 cells assessed as mitotic index at 10 times IC50 by Giemsa staining-based assay (reference value: 3%); assay type: functional
K562 [5] = experiment: Cell cycle arrest in human K562 cells assessed as mitotic index at 5 times IC50 by Giemsa staining-based assay (reference value: 3%); assay type: functional
K562 [6] = experiment: Cytotoxicity against human K562 cells after 16 hrs by SRB assay; settings: K562, 16 h
Tubulin = Tubulin (Bos taurus, UniProt Q6B856+Q862L2+Q862F3); experiment: Inhibition of bovine brain tubulin polymerization after 20 mins by spectrophotometric analysis
Outline: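 Bovine brain tubulin (10 μM) in glutamate buffer preincubated with varying compound levels at 30 °C, then chilled to 0 °C. GTP added to 0.4 mM final, then warmed to 30 °C. Assembly followed by turbidity at 350 nm. IC50 is the concentration halving the extent of assembly after 20 min.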

K562 [7] = experiment: Cell cycle arrest in human K562 cells assessed as mitotic index at IC50 by Giemsa staining-based assay (reference value: 3%); assay type: functional
K562 [8] = experiment: Cytotoxicity against human K562 cells after 48 hrs by SRB assay; assay type: functional, cell-based

| SMILES | GI50 [1] [µM] | TGI [1] [µM] | CC50 [1] [µM] | GI50 (Melanoma cell line) [µM] | TGI (Melanoma cell line) [µM] | CC50 (Melanoma cell line) [µM] | GI50 (Renal cancer cell line) [µM] | TGI (Renal cancer cell line) [µM] | GI50 (Ovarian carcinoma cell) [µM] | LC50 (50% lethal concentration) (Ovarian carcinoma cell) [µM] | TGI (Ovarian carcinoma cell) [µM] | GI50 (NSCLC) [µM] | TGI (NSCLC) [µM] | GI50 (CNS carcinoma cell) [µM] | TGI (CNS carcinoma cell) [µM] | CC50 (CNS carcinoma cell) [µM] | GI50 (Leukemia cell) [µM] | GI50 (Breast carcinoma cell) [µM] | TGI (Breast carcinoma cell) [µM] | GI50 (Prostatic carcinoma cell) [µM] | also measured |
| --- | --- | --- | --- | --- | --- | --- | --- | --- | --- | --- | --- | --- | --- | --- | --- | --- | --- | --- | --- | --- | --- |
| COc1nc2sc(C)cn2c1C=C1C(=O)N(C)c2ccccc21 | 4.05 | 36.3 | 91.1 | 8.08 | 34.2 | 93.4 | 13.1 | 70.5 | 10.5 | 92.8 | 67 | 9.5 | 73.2 | 9.82 | 42.4 | 97.3 | 4.35 | 4.82 | 58.2 | 12.6 | LC50 (NSCLC): 95.1 µM; TGI (Leukemia cell): 74.2 µM; TGI (Prostatic carcinoma cell): 66.7 µM |
| COc1ccc2c(c1)/C(=C\c1c(OC)nc3sc(C)cn13)C(=O)N2 | 0.32 | 35.7 | 79.2 | 3.46 | 67.7 | – | 0.65 | 61.8 | 1.32 | 87.6 | 42.6 | 1.49 | 58.6 | 0.43 | 33.6 | 85.4 | 0.43 | 0.87 | 61.3 | 0.38 | LC50 (NSCLC): 88.9 µM; TGI (Prostatic carcinoma cell): 52.8 µM |
| COc1cc2c(cc1C)NC(=O)/C2=C/c1c(OC)nc2sc(C)cn12 | 42.9 | 91.7 | – | 31.5 | 91.7 | – | 5.81 | 58.9 | 7.22 | 91.4 | 47.1 | 5.25 | 74.9 | 5.7 | 20.4 | 68.3 | – | 4.57 | 50.9 | 18.8 | LC50 (50% lethal concentration) (Renal cancer cell line): 90.6 µM; LC50 (NSCLC): 98 µM; LC50 (concentration killing 50% of cells) (Breast carcinoma cell): 91.4 µM |
| Cc1nc2sccn2c1-c1nc2sccn2c1C=C1C(=O)Nc2cc(Cl)ccc21 | – | – | – | – | – | – | – | – | – | – | – | – | – | – | – | – | – | – | – | – | inhibition (Tubulin (Bos taurus) [2]): 15%; inhibition (Tubulin (Bos taurus) [3]): 28% |
| O=C1Nc2ccccc2C1=Cc1c(-c2ccncc2)nc2sccn12 | 0.68 | 63.4 | 94.3 | 3.27 | 78.3 | 92.2 | 14.9 | 73.2 | 2.34 | 91.8 | 61.3 | 8.97 | 82.4 | 1.6 | 49.7 | 95 | 2.65 | 5.42 | 67.3 | 1.1 | LC50 (50% lethal concentration) (Renal cancer cell line): 92.4 µM; TGI (Leukemia cell): 92 µM |
| COc1nc2sc(C)cn2c1/C=C1/C(=O)Nc2c1ccc1ccccc21 | 0.37 | 34.6 | 71.1 | 0.52 | 43.3 | 95 | 1.06 | 38.3 | 0.62 | 91.2 | 35.3 | 2.82 | 45.3 | 0.42 | 38.6 | 82.9 | 0.34 | 0.79 | 51.3 | 0.3 | LC50 (50% lethal concentration) (Renal cancer cell line): 89.6 µM; LC50 (NSCLC): 91.4 µM; TGI (Leukemia cell): 84.8 µM; TGI (Prostatic carcinoma cell): 35.2 µM; CC50 (Prostatic carcinoma cell; read-out: LC50 (the source's name)): 75.9 µM |
| O=C1Nc2ccc(O)cc2/C1=C/c1c(-c2ccncc2)nc2sccn12 | 7.5 | 93 | – | 15.8 | 89.4 | 99.1 | 43 | 90.1 | 33.8 | – | 86.2 | 21.2 | 76.8 | 4.46 | 80.4 | – | 10.1 | 4.43 | 84.2 | 15 | TGI (Leukemia cell): 67.6 µM |
| COc1nc2sc(C)cn2c1/C=C1/C(=O)Nc2ccccc21 | 0.8 | 56.8 | 93.3 | 16.2 | 74.8 | 94.9 | 3.53 | 67.6 | 6.29 | 96.3 | 55.6 | 5.68 | 65.2 | 1.97 | 40.1 | 87.9 | 0.5 | 2.52 | 67.3 | 2.09 | Activity (K562 [4]): 80%; inhibition (Tubulin (Bos taurus) [2]): 39%; inhibition (Tubulin (Bos taurus) [3]): 81%; Activity (K562 [5]): 61%; LC50 (NSCLC): 99 µM; IC50 (K562 [6]): 1 µM; LC50 (Leukemia cell): 93.7 µM; TGI (Leukemia cell): 7.25 µM; IC50 (Tubulin): 3.4 µM; Activity (K562 [7]): 42%; TGI (Prostatic carcinoma cell): 45 µM; Activity (K562 [8]): Dose-dependent effect |
| COc1nc2sc(C)cn2c1/C=C1/C(=O)Nc2ccc(O)cc21 | 4.79 | 78.2 | 98.2 | 4.88 | 38.6 | 94 | 6.58 | 79.4 | 12.8 | – | 63.5 | 7.54 | 72 | 4.76 | 64 | – | 3.32 | 4.57 | 66.2 | 7.59 | TGI (Leukemia cell): 61.7 µM; TGI (Prostatic carcinoma cell): 96.2 µM |
| COc1ccc2c(c1)/C(=C/c1c(-c3ccncc3)nc3sccn13)C(=O)N2C | 0.34 | 78.8 | 93 | 5.97 | 85.3 | – | 0.5 | 65.5 | 1.14 | 93.2 | 62.4 | 0.55 | 82.4 | 0.38 | 63.1 | – | 0.35 | 0.44 | 80.1 | 0.39 | LC50 (Leukemia cell): 96.1 µM; TGI (Leukemia cell): 81.8 µM; TGI (Prostatic carcinoma cell): 68.8 µM |
| COc1cc2c(c(OC)c1OC)/C(=C\c1c(OC)nc3sc(C)cn13)C(=O)N2 | 6.89 | 69.9 | 97.2 | 7.86 | 65.7 | 95.6 | 9.36 | 45 | 13.8 | 93 | 63.2 | 9.26 | 58.8 | 7.79 | 33.6 | 81.4 | 5.73 | 5.37 | 29.2 | 11.3 | LC50 (50% lethal concentration) (Renal cancer cell line): 98.2 µM; LC50 (NSCLC): 99.4 µM; LC50 (concentration killing 50% of cells) (Breast carcinoma cell): 99.3 µM |
